Measured values from ChEMBL document CHEMBL4834405, “Structure-Based Design of High-Affinity Macrocyclic FKBP51 Inhibitors” (J Med Chem, 2021).

How the values were obtained:
[1] = biological target: T1, Peptidyl-prolyl cis-trans isomerase FKBP4 (Homo sapiens, UniProt Q02790); experiment: (§1) Displacement of fluorescent tracer 5-(3-(4-((1S,5S,6S)-10-(3,5-dichlorophenylsulfonyl)-2-oxo-3-(pyridin-3-ylmethyl)-3,10-diazabicyclo[4.3.1]decan-5-yl)-1H-1,2,3-triazol-1-yl)propylcarbamoyl)-2-(6-(dimethylamino)-3-(dimethyliminio)-3H-xanthen-9-yl)benzoate from recombinant full length C-terminal FLAG-tagged FKBP52 (unknown origin) expressed in Escherichia coli BL21 (DE3) cells incubated for 30 mins by fluorescence polarisation competition binding assay
T1 sequence (Q02790 whole entry): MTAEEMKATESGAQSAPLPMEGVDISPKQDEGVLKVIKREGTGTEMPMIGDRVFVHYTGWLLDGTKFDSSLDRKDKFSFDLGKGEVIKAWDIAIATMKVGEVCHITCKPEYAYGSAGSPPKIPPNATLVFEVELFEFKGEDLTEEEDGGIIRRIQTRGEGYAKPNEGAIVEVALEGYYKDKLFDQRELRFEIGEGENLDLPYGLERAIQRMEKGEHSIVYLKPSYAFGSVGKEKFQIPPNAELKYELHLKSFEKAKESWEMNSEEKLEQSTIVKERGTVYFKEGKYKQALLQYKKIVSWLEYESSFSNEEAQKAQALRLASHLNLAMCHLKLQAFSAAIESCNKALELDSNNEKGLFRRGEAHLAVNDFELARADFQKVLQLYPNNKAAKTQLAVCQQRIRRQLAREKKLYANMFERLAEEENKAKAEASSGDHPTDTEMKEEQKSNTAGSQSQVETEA
Procedure, shortened: (§2)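 Competitive FP in 150 mM NaCl, 20 mM HEPES pH 8.0, 0.002% Triton X-100. Ligand 1:1 serially diluted in DMSO and premixed with fluorescent tracer, tracer working solution 11.9 nM (FKBP12.6, 51FK1, 52FK1) or 5.95 nM (FKBP12) before final 10-fold dilution into protein. 30 min at room temperature, read at ex/em 535/590 nm. Weighted SD from at least two independent runs.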

[2] = biological target: Peptidyl-prolyl cis-trans isomerase FKBP1A (Homo sapiens, UniProt P62942); experiment: as §1, with “FKBP12” for “FKBP52”, “([…])” for “(DE3)”; procedure, shortened: as §2
Sequence of Peptidyl-prolyl cis-trans isomerase FKBP1A (P62942 whole entry): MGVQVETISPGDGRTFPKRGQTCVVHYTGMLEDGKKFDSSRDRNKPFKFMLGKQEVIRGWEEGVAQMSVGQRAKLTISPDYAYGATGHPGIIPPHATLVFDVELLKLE

[3] = biological target: Peptidyl-prolyl cis-trans isomerase FKBP1B (Homo sapiens, UniProt P68106); experiment: as §1, with “FKBP12.6” for “FKBP52”, “competition” for “competition binding”; procedure, shortened: as §2
Sequence of Peptidyl-prolyl cis-trans isomerase FKBP1B (P68106 whole entry): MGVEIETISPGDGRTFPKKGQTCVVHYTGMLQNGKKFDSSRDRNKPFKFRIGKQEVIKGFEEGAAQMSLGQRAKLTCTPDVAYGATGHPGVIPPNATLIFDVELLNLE

[4] = biological target: T2, Peptidyl-prolyl cis-trans isomerase FKBP5 (Homo sapiens, UniProt Q13451); experiment: as §1, with “FKBP51” for “FKBP52”
T2 sequence (Q13451 whole entry): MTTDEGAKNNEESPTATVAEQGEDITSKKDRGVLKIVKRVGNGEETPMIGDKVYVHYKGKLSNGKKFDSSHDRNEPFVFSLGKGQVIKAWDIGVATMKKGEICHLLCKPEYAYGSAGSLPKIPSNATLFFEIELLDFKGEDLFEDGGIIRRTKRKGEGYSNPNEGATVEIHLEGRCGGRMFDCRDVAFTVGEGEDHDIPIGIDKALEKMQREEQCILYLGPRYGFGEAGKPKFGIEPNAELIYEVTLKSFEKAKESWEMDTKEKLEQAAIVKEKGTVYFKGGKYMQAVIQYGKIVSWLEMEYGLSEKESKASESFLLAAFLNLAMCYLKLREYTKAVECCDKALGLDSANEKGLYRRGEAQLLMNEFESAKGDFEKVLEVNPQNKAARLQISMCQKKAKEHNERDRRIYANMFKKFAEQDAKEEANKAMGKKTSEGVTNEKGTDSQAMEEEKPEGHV

[5] = (§3) Selectivity ratio of Kd for displacement of fluorescent tracer 5-(3-(4-((1S,5S,6S)-10-(3,5-dichlorophenylsulfonyl)-2-oxo-3-(pyridin-3-ylmethyl)-3,10-diazabicyclo[4.3.1]decan-5-yl)-1H-1,2,3-triazol-1-yl)propylcarbamoyl)-2-(6-(dimethylamino)-3-(dimethyliminio)-3H-xanthen-9-yl)benzoate from recombinant full length C-terminal FLAG-tagged FKBP52 (unknown origin) to Kd for displacement of fluorescent tracer 5-(3-(4-((1S,5S,6S)-10-(3,5-dichlorophenylsulfonyl)-2-oxo-3-(pyridin-3-ylmethyl)-3,10-diazabicyclo[4.3.1]decan-5-yl)-1H-1,2,3-triazol-1-yl)propylcarbamoyl)-2-(6-(dimethylamino)-3-(dimethyliminio)-3H-xanthen-9-yl)benzoate from recombinant full length C-terminal FLAG-tagged FKBP51 (unknown origin)
[6] = as §3, with “FJBP12” for “FKBP52 (unknown origin)”
[7] = as §3, with “FKBP12.6” for “FKBP52”

Compound | Kd [1] | Kd [2] | Kd [3] | Kd [4] | Selectivity ratio [5] | Selectivity ratio [6] | Selectivity ratio [7]
COc1ccc(CC[C@H]2OC(=O)[C@@H]3CCCCN3C(=O)[C@@H](C3CCCCC3)c3cc(OC)c(c(OC)c3)OCCCOCCCCOc3cccc2c3)cc1OC | > 10000 nM | 484 nM | 277 nM | 75 nM | > 133 | 6.4 | 3.7
COc1ccc(CC[C@H]2OC(=O)[C@@H]3CCCCN3C(=O)[C@@H](C3CCCCC3)c3cc(OC)c(OC)c(c3)OCCOc3cccc2c3)cc1OC | 9090 nM | 247 nM | 82 nM | 55 nM | > 165 | 4.5 | 1.5
COc1cccc([C@@H](CCc2ccc(OC)c(OC)c2)OC(=O)[C@@H]2CCCCN2C(=O)[C@H](c2cc(OC)c(OC)c(OC)c2)C2CCCCC2)c1 | > 10000 nM | 263 nM | 203 nM | 83 nM | – | – | –
COc1ccc(CC[C@H]2OC(=O)[C@@H]3CCCCN3C(=O)[C@@H](C3CCCCC3)c3cc(OC)c(OC)c(c3)OCCC(=O)COc3cccc2c3)cc1OC | 3530 nM | 59 nM | 32 nM | 12 nM | 294 | 4.9 | 2.7
COc1ccc(CC[C@H]2OC(=O)[C@@H]3CCCCN3C(=O)[C@@H](C3CCCCC3)c3cc(OC)c(OC)c(c3)OCCCCCOc3cccc2c3)cc1OC | > 10000 nM | 126 nM | 100 nM | 46 nM | > 217 | 2.7 | 2.2
COc1ccc(CC[C@H]2OC(=O)[C@@H]3CCCCN3C(=O)[C@@H](C3CCCCC3)c3cc(OC)c(OC)c(c3)OCCCOCCCCOc3cccc2c3)cc1OC | > 10000 nM | 354 nM | 227 nM | 103 nM | > 97 | 3.4 | 2.2
COc1ccc(CC[C@H]2OC(=O)[C@@H]3CCCCN3C(=O)[C@@H](C3CCCCC3)c3cc(OC)c(OC)c(c3)OCCOCC(=O)CCOc3cccc2c3)cc1OC | 3880 nM | 62 nM | 53 nM | 28 nM | 138 | 2.2 | 1.9
COc1ccc(CC[C@H]2OC(=O)[C@@H]3CCCCN3C(=O)[C@@H](C3CCCCC3)c3cc(OC)c(OC)c(c3)OCCOCCCCOc3cccc2c3)cc1OC | > 10000 nM | 135 nM | 115 nM | 61 nM | > 164 | 2.2 | 1.9
COc1ccc(CC[C@H]2OC(=O)[C@@H]3CCCCN3C(=O)[C@@H](C3CCCCC3)c3cc(OC)c(OC)c(c3)OC[C@H](O)[C@@H](O)COc3cccc2c3)cc1OC | 3850 nM | 44 nM | 19 nM | 17 nM | 227 | 2.6 | 1.1
COc1ccc(CC[C@H]2OC(=O)[C@@H]3CCCCN3C(=O)[C@@H](C3CCCCC3)c3cc(OC)c(OC)c(c3)OCCCC(=O)COc3cccc2c3)cc1OC | 4100 nM | 66 nM | 43 nM | 28 nM | 146 | 2.4 | 1.5

Now from value to compound:

Kd [1] | Kd [2] | Kd [3] | Kd [4] | Selectivity ratio [5] | Selectivity ratio [6] | Selectivity ratio [7] | Compound
> 10000 nM | 798 nM | 344 nM | – | – | – | – | COc1ccc(CC[C@H]2OC(=O)[C@@H]3CCCCN3C(=O)[C@@H](C3CCCCC3)c3cc(OC)c(c(OC)c3)OCCOC/C=C\COc3cccc2c3)cc1OC
> 10000 nM | 1490 nM | 849 nM | 119 nM | > 84 | 12.5 | 7.1 | COc1ccc(CC[C@H]2OC(=O)[C@@H]3CCCCN3C(=O)[C@@H](C3CCCCC3)c3cc(OC)c(c(OC)c3)OCCCCCOc3cccc2c3)cc1OC
> 10000 nM | 744 nM | 446 nM | 70 nM | > 142 | 10.6 | 6.3 | COc1ccc(CC[C@H]2OC(=O)[C@@H]3CCCCN3C(=O)[C@@H](C3CCCCC3)c3cc(OC)c(c(OC)c3)OCCCOc3cccc2c3)cc1OC
> 10000 nM | 192 nM | 105 nM | 62 nM | > 161 | 3.1 | 1.7 | COc1ccc(CC[C@H]2OC(=O)[C@@H]3CCCCN3C(=O)[C@@H](C3CCCCC3)c3cc(OC)c(OC)c(c3)OCCOC/C=C/COc3cccc2c3)cc1OC
> 10000 nM | 815 nM | 658 nM | 67 nM | > 149 | 12.2 | 9.8 | COc1ccc(CC[C@H]2OC(=O)[C@@H]3CCCCN3C(=O)[C@@H](C3CCCCC3)c3cc(OC)c(c(OC)c3)OC/C=C\COc3cccc2c3)cc1OC
4670 nM | 86 nM | 38 nM | 11 nM | 425 | 7.8 | 3.4 | COc1ccc(CC[C@H]2OC(=O)[C@@H]3CCCCN3C(=O)[C@@H](C3CCCCC3)c3cc(OC)c(c(OC)c3)OCCC(=O)COc3cccc2c3)cc1OC
> 10000 nM | 768 nM | 606 nM | 89 nM | > 112 | 8.6 | 6.8 | COc1ccc(CC[C@H]2OC(=O)[C@@H]3CCCCN3C(=O)[C@@H](C3CCCCC3)c3cc(OC)c(c(OC)c3)OC/C=C/COc3cccc2c3)cc1OC
> 10000 nM | 1010 nM | 1080 nM | 149 nM | > 67 | 6.8 | 7.2 | COc1ccc(CC[C@H]2OC(=O)[C@@H]3CCCCN3C(=O)[C@@H](C3CCCCC3)c3cc(OC)c(c(OC)c3)OCC/C=C/COc3cccc2c3)cc1OC
> 10000 nM | 584 nM | 383 nM | 89 nM | > 112 | 6.6 | 4.3 | COc1ccc(CC[C@H]2OC(=O)[C@@H]3CCCCN3C(=O)[C@@H](C3CCCCC3)c3cc(OC)c(c(OC)c3)OCCCCOc3cccc2c3)cc1OC
5390 nM | 212 nM | 216 nM | 108 nM | 49.9 | 1.9 | 2 | COc1ccc(CC[C@H]2OC(=O)[C@@H]3CCCCN3C(=O)[C@@H](C3CCCCC3)c3cc(OC)c(OC)c(c3)OC/C=C/COc3cccc2c3)cc1OC
> 10000 nM | 1010 nM | 715 nM | – | – | – | – | COc1ccc(CC[C@H]2OC(=O)[C@@H]3CCCCN3C(=O)[C@@H](C3CCCCC3)c3cc(OC)c(c(OC)c3)OCCOC/C=C/COc3cccc2c3)cc1OC
